Calls of active or inactive are those of the source. No cut-off for these calls is given here.
Legend:
Astrocyte = experiment: Antiapoptotic activity against Sprague-Dawley rat astrocytes assessed as reduction of oxaliplatin-induced caspase-3 activity at 0.1 to 10 uM after 4 hrs by fluorimetric assay; assay type: functional, cell-based
Summary of the method: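 Primary cortical astrocytes from newborn (P1–P3) rats, GFAP-positive, used 21 days after isolation and serum-starved overnight. Cells were exposed to 100 μM oxaliplatin for 4 h with test compound co-incubated. Lysates were incubated with 0.025 mM Z-DEVD-R110 at 25 °C for 30 min and read by fluorescence (ex 496/em 520 nm). Output is % of untreated control, mean SEM.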

Adenosine receptor A3 [1] = target: T1, Adenosine receptor A3 (Homo sapiens, UniProt P0DMS8); experiment: Inhibition of human A3 adenosine receptor transfected in CHO cells assessed as inhibition of forskolin-induced cyclic AMP production after 10 mins by competitive protein binding assay in presence of CI-IB-MECA; assay type: functional, cell-based
T1 sequence (P0DMS8 whole entry): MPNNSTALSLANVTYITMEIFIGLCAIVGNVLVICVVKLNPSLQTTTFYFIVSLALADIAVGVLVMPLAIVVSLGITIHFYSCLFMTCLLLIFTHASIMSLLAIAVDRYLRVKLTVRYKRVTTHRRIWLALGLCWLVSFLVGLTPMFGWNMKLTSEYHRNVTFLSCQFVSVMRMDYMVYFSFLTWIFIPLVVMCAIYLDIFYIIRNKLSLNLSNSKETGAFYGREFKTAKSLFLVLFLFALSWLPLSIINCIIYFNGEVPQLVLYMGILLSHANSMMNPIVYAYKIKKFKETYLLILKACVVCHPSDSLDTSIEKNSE
Summary of the method: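 Human A3 CHO cells (1 × 10⁶/assay) preincubated 10 min at 37 °C with adenosine deaminase and Ro 20-1724. Antagonist potency measured against 100 nM Cl-IB-MECA-mediated inhibition of 1 μM forskolin-stimulated cAMP. cAMP quantified by [3H]cAMP competition binding. IC50 by sigmoid regression, mean SEM of four experiments.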

[2] = target: T2, Adenosine receptor A3 (Rattus norvegicus) (UniProt P28647); experiment: Displacement of [125I]AB-MECA from rat A3 adenosine receptor expressed in HEK293 cells at 1 uM after 60 mins by scintillation counting analysis; assay type: cell-based
T2 sequence (whole entry): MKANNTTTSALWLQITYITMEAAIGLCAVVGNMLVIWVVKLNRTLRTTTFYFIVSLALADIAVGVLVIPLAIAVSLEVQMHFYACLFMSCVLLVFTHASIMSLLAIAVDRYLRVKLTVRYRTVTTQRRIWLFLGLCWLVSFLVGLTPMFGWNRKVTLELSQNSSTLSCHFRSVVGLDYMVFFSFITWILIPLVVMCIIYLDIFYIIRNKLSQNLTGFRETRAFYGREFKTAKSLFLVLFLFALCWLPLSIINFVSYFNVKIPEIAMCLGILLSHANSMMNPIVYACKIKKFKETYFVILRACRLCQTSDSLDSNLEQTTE
Summary of the method: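 Rat A3 receptor in HEK293 membranes (10 μg protein) incubated with 0.5 nM [125I]AB-MECA in 50 mM Tris-HCl, 10 mM MgCl2, 1 mM EDTA, pH 7.4, for 60 min at 37 °C. Nonspecific binding defined with 1 μM AB-MECA. Filtration then scintillation counting. Output is % inhibition at 1 μM.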

Adenosine receptor A3 [3] = target: T1, Adenosine receptor A3; experiment: Displacement of [125I]AB-MECA from human A3 adenosine receptor expressed in CHO cells after 60 mins by scintillation counting analysis; assay type: cell-based
Adenosine receptor A2a = Adenosine receptor A2a (Homo sapiens, UniProt P29274); experiment: Displacement of [3H]ZM241385 from human A2A adenosine receptor expressed in CHO cells at 1 uM after 60 mins by scintillation counting analysis; assay type: cell-based
Summary of the method: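 Human A2A CHO membranes (50 μg protein) incubated with 1 nM [3H]ZM-241385 in 50 mM Tris-HCl, 10 mM MgCl2, pH 7.4, for 60 min at 4 °C, using 6–8 concentrations or 1 μM for % inhibition. Nonspecific binding defined with 1 μM ZM-241385. Ki via Cheng–Prusoff, mean SEM of four assays in duplicate.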

[4] = target: T3, Adenosine receptor A1 (Homo sapiens) (UniProt P30542); experiment: Displacement of [3H]DPCPX from human A1 adenosine receptor expressed in CHO cells at 1 uM after 120 mins by scintillation counting analysis; assay type: cell-based
T3 sequence (whole entry): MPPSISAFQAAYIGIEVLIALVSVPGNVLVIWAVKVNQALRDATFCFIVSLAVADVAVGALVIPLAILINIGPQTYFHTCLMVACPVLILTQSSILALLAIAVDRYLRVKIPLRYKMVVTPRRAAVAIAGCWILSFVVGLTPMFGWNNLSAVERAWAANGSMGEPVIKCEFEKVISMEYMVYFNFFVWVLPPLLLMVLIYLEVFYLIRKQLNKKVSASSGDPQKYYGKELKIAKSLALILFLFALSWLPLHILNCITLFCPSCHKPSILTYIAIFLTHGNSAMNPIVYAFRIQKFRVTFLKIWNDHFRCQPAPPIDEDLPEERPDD

[5] = target: T4, Adenosine receptor A2b (Homo sapiens) (UniProt P29275); experiment: Inhibition of human A2B adenosine receptor transfected in CHO cells assessed as inhibition of NECA-induced cyclic AMP production at 1 uM after 10 mins by competitive protein binding assay; assay type: cell-based
T4 sequence (whole entry): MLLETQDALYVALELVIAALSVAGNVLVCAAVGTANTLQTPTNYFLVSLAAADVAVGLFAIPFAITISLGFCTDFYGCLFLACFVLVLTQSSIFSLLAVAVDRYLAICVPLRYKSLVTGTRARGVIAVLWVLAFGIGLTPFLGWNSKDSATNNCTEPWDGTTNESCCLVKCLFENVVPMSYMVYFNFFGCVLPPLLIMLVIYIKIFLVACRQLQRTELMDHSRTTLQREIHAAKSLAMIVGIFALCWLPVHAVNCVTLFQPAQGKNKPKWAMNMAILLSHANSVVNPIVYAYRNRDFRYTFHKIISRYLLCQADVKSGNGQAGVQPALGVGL
Summary of the method: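 Human A2B CHO cells (1 × 10⁶/assay) preincubated 10 min at 37 °C in buffer with adenosine deaminase (2 IU/mL) and Ro 20-1724. Antagonist inhibition of 200 nM NECA-stimulated cAMP measured; reaction stopped with TCA. cAMP quantified by [3H]cAMP competition with adrenal binding protein. IC50 by sigmoid fit, mean SEM of four experiments; % inhibition at 1 μM.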

[6] = target: T5, Adenosine receptor A3 (Homo sapiens) (UniProt P0DMS8); experiment: Displacement of [125I]AB-MECA from human A3 adenosine receptor expressed in CHO cells at 1 uM after 60 mins by scintillation counting analysis; assay type: cell-based
T5 sequence (whole entry): T1 sequence (P0DMS8 whole entry)
Summary of the method: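 Human A3 CHO membranes (50 μg protein) incubated with 0.5 nM [125I]AB-MECA in 50 mM Tris-HCl, 10 mM MgCl2, 1 mM EDTA, pH 7.4, for 60 min at 37 °C. Nonspecific binding defined with 1 μM AB-MECA. Filtration then counting. Output is % inhibition at 1 μM.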

Adenosine receptor A1 = target: T6, Adenosine receptor A1 (Homo sapiens, UniProt P30542); experiment: Displacement of [3H]DPCPX from human A1 adenosine receptor expressed in CHO cells after 120 mins by scintillation counting analysis; assay type: cell-based
T6 sequence (P30542 whole entry): T3 sequence (whole entry)

Adenosine receptor A2a, sequence (P29274 whole entry): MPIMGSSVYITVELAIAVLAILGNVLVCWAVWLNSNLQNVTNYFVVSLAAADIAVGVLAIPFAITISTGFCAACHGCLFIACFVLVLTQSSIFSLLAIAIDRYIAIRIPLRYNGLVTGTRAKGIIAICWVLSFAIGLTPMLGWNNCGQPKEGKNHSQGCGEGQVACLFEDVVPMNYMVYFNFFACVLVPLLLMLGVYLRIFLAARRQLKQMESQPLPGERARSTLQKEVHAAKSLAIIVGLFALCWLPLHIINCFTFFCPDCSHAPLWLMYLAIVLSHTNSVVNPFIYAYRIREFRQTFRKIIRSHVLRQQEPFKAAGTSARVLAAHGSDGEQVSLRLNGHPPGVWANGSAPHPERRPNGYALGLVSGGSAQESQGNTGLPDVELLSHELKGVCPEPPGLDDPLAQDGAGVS

Activity (Astrocyte)	IC50 (Adenosine receptor A3 [1]) [nM]	inhibition [2] [%]	Ki (Adenosine receptor A3 [3]) [nM]	inhibition (Adenosine receptor A2a) [%]	inhibition [4] [%]	inhibition [5] [%]	inhibition [6] [%]	Ki (Adenosine receptor A1) [nM]	Structure (SMILES)
Active	63	12	18	1	3	2			COc1ccc(-n2cc3nc(-c4ccccc4)nc(NC(=O)c4ccccc4)c3n2)cc1
Active	61	2	18	5	5	2			O=C(Cc1ccccc1)Nc1nc(-c2ccccc2)nc2cn(-c3ccccc3)nc12
				1	1	1	30		Cc1nc(NC(=O)Nc2ccccc2)c2nn(-c3ccccc3)cc2n1
			98	11	1	1			COc1ccc(-n2cc3nc(-c4ccccc4)nc(NC(C)=O)c3n2)cc1
	128		35	7	1	1			COc1ccc(-n2cc3nc(C)nc(NC(=O)c4ccccc4)c3n2)cc1
			45	6	6	1			COc1ccc(-n2cc3nc(C)nc(NC(=O)c4ccco4)c3n2)cc1
			100	30	30	30			COc1ccc(-n2cc3nc(C)nc(NC(C)=O)c3n2)cc1
				1	4	1			COc1ccc(C(=O)Nc2nc(C)nc3cn(-c4ccccc4)nc23)cc1
				13	5	13	1		COc1ccc(-n2cc3nc(C)nc(NC(=O)Nc4ccccc4)c3n2)cc1
			3.2	1	1	1			O=C(Nc1nc(-c2ccccc2)nc2cn(-c3ccccc3)nc12)c1cccnc1
			33	1	4	1			Cc1nc(N(C(=O)c2ccco2)C(=O)c2ccco2)c2nn(-c3ccccc3)cc2n1
Active	19.7	6	5.6	1	30	2			Cc1nc(NC(=O)c2ccccc2)c2nn(-c3ccccc3)cc2n1
			20	1	20	1			Cc1nc(NC(=O)c2ccco2)c2nn(-c3ccccc3)cc2n1
			25	1	1	1			O=C(Nc1nc(-c2ccccc2)nc2cn(-c3ccccc3)nc12)c1ccncc1
			7.3	1	3	1			COc1ccc(C(=O)Nc2nc(-c3ccccc3)nc3cn(-c4ccccc4)nc23)cc1
	65		20	5	5	2			O=C(Nc1nc(-c2ccccc2)nc2cn(-c3ccccc3)nc12)c1ccccc1

Activity (Astrocyte)	IC50 (Adenosine receptor A3 [1]) [nM]	inhibition [2] [%]	Ki (Adenosine receptor A3 [3]) [nM]	inhibition (Adenosine receptor A2a) [%]	inhibition [4] [%]	inhibition [5] [%]	inhibition [6] [%]	Ki (Adenosine receptor A1) [nM]	Structure (SMILES)
				37	40	33	45		COc1ccc(-n2cc3nc(Cc4ccccc4)nc(N)c3n2)cc1
			5.3	1	12	1			Cc1nc(NC(=O)c2cccnc2)c2nn(-c3ccccc3)cc2n1
			5.2	1	12				Cc1nc(NC(=O)c2ccncc2)c2nn(-c3ccccc3)cc2n1
			520	11	9	11			COc1ccc(-n2cc3nc(C)nc(NC(=O)Cc4ccccc4)c3n2)cc1
					1				Cc1nc2cn(-c3ccccc3)nc2c(=O)[nH]1
	115		33	1	6	5			Cc1nc(N(C(=O)c2ccccc2)C(=O)c2ccccc2)c2nn(-c3ccccc3)cc2n1
			300	4	25	5			CC(=O)Nc1nc(C)nc2cn(-c3ccccc3)nc12
			75	1	3	1			O=C(c1ccco1)N(C(=O)c1ccco1)c1nc(-c2ccccc2)nc2cn(-c3ccccc3)nc12
			120	13		1		510	Cc1nc(NC(=O)Cc2ccccc2)c2nn(-c3ccccc3)cc2n1
	103		32	5	5	2			CC(=O)Nc1nc(-c2ccccc2)nc2cn(-c3ccccc3)nc12
			24	1	11	1			O=C(Nc1nc(-c2ccccc2)nc2cn(-c3ccccc3)nc12)c1ccco1
				7	26	10	1		Cc1nc(NC(=O)NCc2ccccc2)c2nn(-c3ccccc3)cc2n1
				1	30	2	38		COc1ccc(-n2cc3nc(C)nc(N)c3n2)cc1
				7	8	1	6		COc1ccc(-n2cc3nc(C)nc(NC(=O)NCc4ccccc4)c3n2)cc1
			75	35	12	3			COc1ccc(-n2cc3nc(-c4ccccc4)nc(N)c3n2)cc1
